# Compound activity as filed in PubChem BioAssay.
# Rows were chosen to be rich in hits. Some 1.1% of all compounds tested hit in one or more screens of this group.
# CAL PDZ FP-1 = CAL PDZ (human) peptide binding inhibition. purified CAL PDZ, TMR-peptide fluorescence polarization, 1 h. inhibition, % at 24.9 µM. 0.92% of 300,000 active. AID 602252;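 active means mean inhibition of at least 30% with at least half of replicates also reaching 30%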;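 further: 0% = DMSO neutral control and 100% = excess unlabeled competitor peptide PRC23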
# PDI inh = PDI (human) enzyme inhibition. PDI insulin aggregation turbidity, A650, 90 min. 0.052% of 350,000 active. inhibition, % at 10 µM. P07237;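 active means mean inhibition across replicates of 30% or more, whatever share of single replicates reach that level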
# Rin1-Abl PPI inh = human Rin1-Abl interaction inhibition | inhibition, % at 7.35 µM | P00519+Q13671 | 0.4% of 360,000 active | TR-FRET Rin1/Abl binding, biochemical; in the data active means inhibition above about 5%, passing the limit was not always enough
# ERAP1 HTS inh = ERAP1 (human) enzyme inhibition; Q9NZ08; recombinant ERAP1, Leu-AMC fluorescence, 60 min; inhibition, % at 10.7 µM; 0.15% of 340,000 active; AID 652197;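 active means mean replicate inhibition of at least 30%, or all replicates individually reaching that 30% level; inactive means mean below 30% and not every replicate reaching it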;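 further: 0% = neutral control wells and 100% = L-leucinethiol positive control wells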
# ERp5 inh = ERp5 (human) disulfide isomerase inhibition | Q15084 | ERp5 insulin aggregation, absorbance 650 nm, 90 min | inhibition, % at 9.99 µM | 0.05% of 350,000 active | AID 651711;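 active means mean replicate inhibition above about 25%, with every replicate also reaching it, limit read from the data, passing the limit was not always enough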
# CAL PDZ FP-2 = human CAL PDZ-peptide interaction inhibition. Q9HD26. purified CAL PDZ, TMR-peptide fluorescence polarization, 1 h. inhibition, % at 20 µM. 0.02% of 330,000 active;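 active means highest replicate inhibition of at least 40%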;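 further: plate controls were DMSO neutral control wells for no effect and unlabeled competitor peptide control wells for full effect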
#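 Material: tagged CAL PDZ domain; buffer or medium: 25 mM sodium phosphate pH 7.4, 150 mM NaCl, TCEP, IgG, Thesit; compound dosing: single point, 20 µM; schedule: 1 h incubation at room temperature before polarization reading; measured by: FP readout, S and P plane fluorescence; read-out basis: percent inhibition from loss of millipolarization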
# * = called active by the depositor; x = no result given.
SMILES,CAL PDZ FP-1,PDI inh,Rin1-Abl PPI inh,ERAP1 HTS inh,ERp5 inh,CAL PDZ FP-2
O=C(C[C@@H]1CC[C@H]2[C@@H](COC[C@@H](O)CN2C(=O)c2cnccn2)O1)NCc1ccc(Cl)cc1,x,x,x,3,-5,x
CCn1cnc2sc(C(=O)Oc3cccc(C)c3)c(C)c2c1=O,42*,13,0,8,2,0
CC1=NN(c2ccc(C(=O)O)cc2)C(=O)/C1=C/c1ccc(-c2ccccc2F)o1,-1,-4,3,5,-2,-1
CC1=NN(c2ccccc2)C(=O)/C1=C/c1cccs1,-4,4,-1,x,x,0
COc1ccc(NC(=O)Oc2cc(C)ccc2C(C)C)cc1,89*,-2,-1,x,3,-1
O=c1oc2cc(O)c(Cl)cc2c2ccccc12,8,1,-483,x,x,-2
CCCC(=O)Nc1ccc2c(c1)C(=O)N(C)C[C@H](OC)[C@@H](C)CN(CCc1ccccc1)[C@H](C)CO2,x,x,x,2,1,x
C[C@@H]1CN([C@H](C)CO)C(=O)c2cc(C#C[C@@H](C)O)cnc2O[C@H]1CN(C)C(=O)CC1CC1,x,x,x,0,-1,x
CS(=O)(=O)c1ccc(C(=O)NC2CCCc3ccccc32)cc1 (centres undefined),58*,4,-5,x,x,0
O=C(N/N=C/c1ccccc1F)NC12CC3CC(CC(C3)C1)C2,5,4,0,-1,-3,0
COc1ccc(S(=O)(=O)N[C@@H]2C=C[C@H](CC(=O)NCc3ccccc3F)O[C@H]2CO)cc1,x,x,x,-8,-1,x
O=C(OCC(=O)N1CCOCC1)c1ccccc1O,-7,9,0,2,-1,-1
CN(Cc1cnccn1)C(=O)C1CCC(=O)N(CCc2ccc(Cl)cc2)C1 (centres undefined),-9,-1,3,-6,3,0
CCN(CC(=O)Nc1c(F)cccc1F)C(=O)CCCc1c[nH]c2ccccc12,-4,-8,0,0,-3,0
CC1=NN(c2ccc(N)cc2)C(=O)C1,0,10,5,3,-10,-1
COc1ccc(-c2cc(C(=O)O)sc2C)cc1,44*,3,1,-1,-2,-2
CCCNC(=O)N1CCC2(CC1)CN(C(=O)c1ccccc1)[C@H](CO)c1[nH]c3cc(OC)ccc3c12,x,x,x,2,3,x
O=C(NCCc1ccccc1F)c1ccc2c(c1)OCCO2,47*,-2,2,2,2,-1
Cc1ccc(C(=O)NCCc2ccccc2)cc1N1CCCC1=O,-1,6,1,x,x,-2
CC(C(=O)NCC1CCCO1)N1C(=O)C2C3CC(C(Br)C3Br)C2C1=O (centres undefined),109*,-2,2,x,3,1
Cc1ccc(S(=O)(=O)NC(CC(C)C)C(=O)N2CC(C)OC(C)C2)cc1 (centres undefined),75*,-5,1,-1,-1,0
CCCCC(=O)Nc1nn(CC(C)C)c2nc3ccccc3cc12,30*,-4,-4,x,x,1
CC(=O)Nc1sc2c(c1C(N)=O)CCC2,68*,3,-1,x,x,x
COc1ccc(NC(=O)C#Cc2ccccc2)cc1,63*,-3,1,-7,-1,1
Cc1ccc(S(=O)(=O)Nc2ccc3c(c2)C(=O)N([C@H](C)CO)C[C@H](C)[C@@H](CN(C)S(=O)(=O)c2ccc(Cl)cc2)O3)cc1,x,x,x,-1,-1,x
SMILES,CAL PDZ FP-1,PDI inh,Rin1-Abl PPI inh,ERAP1 HTS inh,ERp5 inh,CAL PDZ FP-2
O=S(=O)(N[C@@H]1CC[C@@H](CCn2cc(-c3cccnc3)nn2)O[C@H]1CO)c1ccccc1,x,x,x,-4,8,x
O=C(Nc1ccccn1)Nc1ccccc1Cl,31*,-5,-3,2,6,3
Cc1ccc(-c2nc3c(c(=O)[nH]c(=O)n3Cc3ccccc3)n2Cc2ccccc2)o1,8,2,0,0,-3,-3
COc1ccc(S(=O)(=O)Nc2ccc3c(c2)C(=O)N([C@H](C)CO)C[C@H](C)[C@@H](CN(C)C(=O)Nc2ccccc2)O3)cc1,8,-2,5,1,0,-1
O=C(Nc1c(-c2ccccc2)[nH][nH]c1=O)c1ccc2c(c1)OCO2,x,x,x,1,5,x
NS(=O)(=O)c1ccc(CCNC(=O)COC(=O)Cc2ccc([N+](=O)[O-])cc2)cc1,34*,-3,-3,-1,-1,1
Cn1c(N)c(C(=O)COC(=O)c2ccccn2)c(=O)n(C)c1=O,3,0,2,-3,3,-1
Cc1nc(SCCC(=O)O)c2cc(-c3ccccc3)sc2n1,55*,3,0,-6,1,-2
CCC(C)(C)NC(=O)C1CCN(c2nc(OC)nc(OC)n2)CC1,34*,-6,1,0,4,1
COc1ccc(-n2c(=O)c3c4c(sc3n3c(=S)[nH]nc23)CCCC4)cc1,-5,12,-5,7,-9,-1
O=C1C=C(O)c2c(O)cc(O)c(O)c2C1=O,-1,x,58*,14,-2,0
NC(=S)N=Nc1c(O)cc(O)c2[nH]c(=O)ccc12,3,4,14*,52*,-10,5
Cc1cc(C)cc(OCc2nnc(SCC(=O)N3CCCCC3)o2)c1,-8,3,2,0,-1,0
COc1cccc(OC)c1C(=O)N1CCN(Cc2ccc3c(c2)OCO3)CC1,x,1,-2,x,x,0
COc1cc(SC)ccc1C(=O)OC(C)C(=O)Nc1ccc(NC(C)=O)cc1 (centres undefined),56*,-2,0,-3,-1,-1
O=C(NCCCN1CCOCC1)c1ccc2c(c1)N(Cc1cccc(Cl)c1)C(=O)c1ccccc1S2=O (centres undefined),37*,1,-1,-6,5,-1
COc1ccccc1C(=O)Nc1ccc2c(c1)OC[C@@H](C)NC[C@H](C)[C@H](OC)CN(C)C2=O,x,x,x,-4,0,x
COc1ccc2c(c1)CCc1cc(C(=O)O)sc1-2,-3,-3,-5,-7,4,0
CC1CC(C)CN(CCCNS(=O)(=O)c2ccc3c(c2)CCN3C(=O)C2CC2)C1 (centres undefined),120*,0,-3,2,6,-3
